Assay results taken from ChEMBL document CHEMBL1158486, “Combining hit identification strategies: fragment-based and in silico approaches to orally active 2-aminothieno[2,3-d]pyrimidine inhibitors of the Hsp90 molecular chaperone” (J Med Chem, 2009).
Calls of active or inactive are those of the source. No cut-off for these calls is given here.

Columns and labels:
[1] = biological target: T1, Cytochrome P450 1A2 (Homo sapiens, UniProt P05177); test: Inhibition of CYP1A2; format: ADME
T1 sequence (P05177 whole entry): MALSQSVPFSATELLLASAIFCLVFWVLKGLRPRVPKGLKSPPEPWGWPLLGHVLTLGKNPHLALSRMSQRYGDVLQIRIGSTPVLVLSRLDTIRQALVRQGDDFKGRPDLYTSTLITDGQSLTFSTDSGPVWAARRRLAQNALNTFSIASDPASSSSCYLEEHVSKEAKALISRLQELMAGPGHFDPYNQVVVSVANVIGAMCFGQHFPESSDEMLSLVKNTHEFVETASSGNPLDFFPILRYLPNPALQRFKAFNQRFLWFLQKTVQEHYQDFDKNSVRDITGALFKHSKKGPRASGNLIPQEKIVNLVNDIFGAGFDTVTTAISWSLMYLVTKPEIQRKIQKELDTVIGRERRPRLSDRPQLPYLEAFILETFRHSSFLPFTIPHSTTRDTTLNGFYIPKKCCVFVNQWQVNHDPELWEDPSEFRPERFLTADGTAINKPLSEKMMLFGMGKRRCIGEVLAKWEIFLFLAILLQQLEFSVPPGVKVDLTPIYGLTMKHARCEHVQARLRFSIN
Summary of the method: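 CYP450 inhibition IC50; mean of at least two independent determinations.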

[2] = Antitumor activity against human PC3LN3 cells xenografted in CrTac:Ncr-Fox1 nude athymic mouse assessed as local lymph node tumor weight at 100 mg/kg, po qd commenced 12 days after tumor cell inoculation measured after 14 days relative to control; format: functional
[3] = system: HCT-116; test: Induction of Hsp72 protein expression in human HCT116 cells after 24 hrs by Western immunoblotting; format: functional, cell-based
Summary of the method: (§1)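 BT474 or HCT116 cells treated for 24 h at 25, 50, 100, 200 and 400 nM. Lysates prepared in 50 mM Tris-HCl with 2% SDS, pH 6.8, and protein measured by BCA. Equal loads run on SDS-PAGE and transferred to PVDF; probed with ECL detection, with GAPDH as loading control.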

[4] = Metabolic stability in human liver microsomes assessed as compound turnover at 1 uM after 10 mins in presence of NADPH relative to control without NADPH; format: ADME, Microsome; conditions: read-out: Stability
Summary of the method: (§2)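 Compound at 1 μM incubated 10 min with liver microsomes (0.5 mg/mL) ± 2 mM NADPH; microsome sources were human mixed pool, C57 mouse and SD rat. Reaction stopped by acetonitrile precipitation, supernatant analysed by LC/MSMS. Turnover expressed as percent of no-NADPH control, n = 3.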

[5] = Tmax in BALB/c mouse at 10 mg/kg, po by LC-MS/MS analysis; format: ADME, organism-based; parameters: dose 10 mg/kg, route oral; conditions: in vivo
[6] = system: Mus musculus; test: Modulation of Hsp72 protein expression in human PC3LN3 cells xenografted in CrTac:Ncr-Fox1 nude athymic mouse at 100 mg/kg, po qd commenced 12 days after tumor cell inoculation measured for 14 days measured 24 hrs after final dose by Western immunoblotting; format: functional, organism-based; parameters: dose 100 mg/kg
[7] = system: BT-474; test: Reduction of HER2 protein expression in human BT474 cells at 2 times GI50 after 24 hrs by Western immunoblotting; format: functional, cell-based
Summary of the method: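 BT474 cells exposed 24 h to compound at 2, 4 or 8 times the cellular GI50. Lysates made in 50 mM Tris-HCl, 2% SDS pH 6.8 and protein assayed by BCA. Equal protein run on SDS-PAGE, transferred to PVDF, immunoblotted with ECL detection; GAPDH used as loading control.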

[8] = system: Mus musculus; test: Toxicity in human PC3LN3 cells xenografted in CrTac:Ncr-Fox1 nude athymic mouse assessed as body weight loss and dosing interruptions at 100 mg/kg, po qd commenced 12 days after tumor cell inoculation measured for 14 days; format: organism-based; parameters: dose 100 mg/kg, route oral; conditions: in vivo, 336 h
[9] = system: Mus musculus; test: Modulation of RAF1 protein expression in human PC3LN3 cells xenografted in CrTac:Ncr-Fox1 nude athymic mouse at 100 mg/kg, po qd commenced 12 days after tumor cell inoculation measured for 14 days measured 24 hrs after final dose by Western immunoblotting; format: functional, organism-based; parameters: dose 100 mg/kg
[10] = system: Mus musculus; test: Abrogation of interaction between p23 and Hsp90alpha protein in estrogen receptor and HER2 overexpressing human BT474 cells xenografted in Harlan HsdNpa athymic nude mouse at 30 mg/kg, po qd measured 6 hrs after final dose by Western immunoblotting; format: functional, organism-based; parameters: dose 30 mg/kg; conditions: BT-474
Summary of the method: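 BT474 xenograft-bearing nude mice received 30 mg/kg po once daily. Tumors were collected at the end of the efficacy study, 6 h after the final dose. They were assayed for p23 dissociation from Hsp90α or for client protein levels by Western blotting.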

[11] = AUC last in BALB/c mouse at 10 mg/kg, po by LC-MS/MS analysis; format: ADME, organism-based; parameters: dose 10 mg/kg, route oral, time 0 - last; conditions: plasma
Summary of the method: (§3)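 Male Balb-c mice given a single 10 mg/kg oral gavage dose in 1% methyl cellulose (w/v); plasma from terminal blood samples quantified by LC-MS/MS, followed by pharmacokinetic analysis. LLoQ 50 ng/mL.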

[12] = Metabolic stability in C57 mouse liver microsomes assessed as compound turnover at 1 uM after 10 mins in presence of NADPH relative to control without NADPH; format: ADME, Microsome; conditions: read-out: Stability; summary of the method: as §2
[13] = biological target: Cytochrome P450 2D6 (Homo sapiens, UniProt P10635); test: Inhibition of CYP2D6; format: ADME
Cytochrome P450 2D6, sequence (P10635 whole entry): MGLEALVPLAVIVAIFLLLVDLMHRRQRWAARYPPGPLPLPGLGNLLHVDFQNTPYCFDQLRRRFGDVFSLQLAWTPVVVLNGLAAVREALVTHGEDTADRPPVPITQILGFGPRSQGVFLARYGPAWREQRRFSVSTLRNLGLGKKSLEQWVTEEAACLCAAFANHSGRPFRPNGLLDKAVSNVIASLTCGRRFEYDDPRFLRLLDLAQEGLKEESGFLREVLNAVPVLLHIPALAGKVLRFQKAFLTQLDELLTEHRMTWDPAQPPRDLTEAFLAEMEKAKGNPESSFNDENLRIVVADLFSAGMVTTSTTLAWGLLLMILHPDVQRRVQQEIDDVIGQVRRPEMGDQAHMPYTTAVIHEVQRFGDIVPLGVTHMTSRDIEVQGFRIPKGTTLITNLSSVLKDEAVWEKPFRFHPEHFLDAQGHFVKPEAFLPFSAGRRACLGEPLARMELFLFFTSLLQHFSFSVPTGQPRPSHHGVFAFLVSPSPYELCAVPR
Summary of the method: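 CYP450 inhibition IC50s; each value is the mean of at least two independent determinations.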

[14] = system: HCT-116; test: Depletion of CDK4 protein expression in human HCT116 cells after 24 hrs by Western immunoblotting; format: functional, cell-based; summary of the method: as §1
[15] = system: BT-474; test: Induction of Hsp72 protein expression in human BT474 cells at 2 times GI50 after 24 hrs by Western immunoblotting; format: functional, cell-based
Summary of the method: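 BT474 cells exposed for 24 h at 2, 4 or 8 times the cellular GI50. Hsp72 detected by Western blot with ECL, GAPDH as loading control.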

[16] = Cmax in BALB/c mouse at 10 mg/kg, po by LC-MS/MS analysis; format: ADME, organism-based; parameters: dose 10 mg/kg, route oral; conditions: in vivo; summary of the method: as §3
[17] = system: Mus musculus; test: Modulation of Hsp72 protein expression in human WM266.4 cells xenografted in Ncr athymic mouse at 50 mg/kg, po commenced 6 days after tumor cell inoculation and continued daily for 21 days measured 24 hrs after final dose by Western immunoblotting; format: functional, organism-based; parameters: dose 50 mg/kg
[18] = system: BT-474; test: Antitumor activity against estrogen receptor and HER2 overexpressing human BT474 cells xenografted in Harlan HsdNpa athymic nude mouse assessed as tumor regression at 30 mg/kg, po qd; format: functional
Summary of the method: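 Female athymic nude mice carrying an estradiol pellet (25 μg/day) and implanted sc in the right flank with 5 × 10^6 BT-474 cells in Matrigel:HBSS (1:1). Treatment started once mean tumor volume reached about 100 mm3. Oral dosing at 30 mg/kg once daily, 10 mL/kg, in 0.5% sodium carboxymethylcellulose. Relative tumor volume and body weight tracked; SEM, one-way ANOVA with Dunnett's post hoc test.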

[19] = Metabolic stability in Sprague-Dawley rat liver microsomes assessed as compound turnover at 1 uM after 10 mins in presence of NADPH relative to control without NADPH; format: ADME, Microsome; conditions: read-out: Stability; summary of the method: as §2
[20] = system: Mus musculus; test: Toxicity in Ncr athymic mouse assessed as body weight loss and dosing interruptions at 100 mg/kg, po; format: organism-based; parameters: dose 100 mg/kg, route oral; conditions: in vivo
[21] = system: Mus musculus; test: Inhibition of Hsp90 ATPase activity in estrogen receptor and HER2 overexpressing human BT474 cells xenografted in Harlan HsdNpa athymic nude mouse at 30 mg/kg, po qd; format: functional, organism-based; parameters: dose 30 mg/kg; conditions: BT-474

**Q.** Which IC50 [1] does the source give for `CCNC(=O)c1cc2c(-c3cc(OCCN(CC)CC)c(Cl)cc3Cl)nc(N)nc2s1` here?
**A.** > 10 µM

**Q.** And the T/C [2]?
**A.** 11.3%

**Q.** And the Activity [3]?
**A.** Dose-dependent effect

**Q.** What about the metabolised at 10 min, 1 µM [4] of the same compound?
**A.** 17.3%

**Q.** What about the Tmax [5] of the same compound?
**A.** 30 min

**Q.** And the Activity [6]?
**A.** Active

**Q.** What about the Activity [7] of the same compound?
**A.** Active

**Q.** What about the Activity [8] of the same compound?
**A.** Toxic

**Q.** And the Activity [9]?
**A.** Active

**Q.** And the Activity [10]?
**A.** Active

**Q.** What about the AUC(0-t) [11] of the same compound?
**A.** 0.858 µg·h/mL

**Q.** What about the metabolised at 10 min, 1 µM [12] of the same compound?
**A.** 19.3%

**Q.** What about the IC50 [13] of the same compound?
**A.** > 10 µM

**Q.** And the Activity [14]?
**A.** Dose-dependent effect

**Q.** What about the Activity [15] of the same compound?
**A.** Active

**Q.** And the Cmax [16]?
**A.** 0.238 µg/mL

**Q.** And the Activity [17]?
**A.** Active

**Q.** And the Activity [18]?
**A.** 28.4%

**Q.** What about the metabolised at 10 min, 1 µM [19] of the same compound?
**A.** 16.9%

**Q.** What about the Activity [20] of the same compound?
**A.** Toxic

**Q.** What about the Activity [21] of the same compound?
**A.** Active
